{"source": "ChEMBL document CHEMBL4765236", "about": "“Insights into the Antimicrobial Activity and Cytotoxicity of Engineered α-Helical Peptide Amphiphiles” (J Med Chem, 2016)", "key": {"[1]": {"assay": "Therapeutic index, ratio of MHC10 for human RBC to geometric mean of peptide MIC for Escherichia coli O157:H7 CICC 21530", "type": "toxicity", "settings": "human red blood cells (RBC), pooled result: one value given for 11 cell lines, strains, targets or settings, read-out: TI", "how_it_was_run": "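Therapeutic index = MHC (peptide concentration giving 10% hemolysis of human RBCs, 1 h, 37 °C, A540) divided by geometric mean of MICs from broth microdilution (10^5 CFU/mL in MHB, 37 °C, 18-24 h, OD492).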"}, "Salmonella enterica": {"tested_on": "Salmonella enterica", "assay": "Antibacterial activity against Salmonella choleraesuis ATCC 13312 assessed as bacterial growth inhibition incubated for 18 to 24 hrs by broth dilution method", "type": "functional", "settings": "time 18-24 hrs", "how_it_was_run": "(§1)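 Log-phase bacteria grown at 37 °C in MHB, diluted to 10^5 CFU/mL, mixed 1:1 with serial peptide dilutions (peptide diluted in 0.01% acetic acid, 0.2% BSA); 37 °C for 18-24 h. MIC read by OD492 as lowest concentration giving no growth; mean of 3-5 independent experiments.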"}, "Listeria monocytogenes [2]": {"tested_on": "Listeria monocytogenes", "assay": "Antibacterial activity against Listeria monocytogenes CICC 21662 assessed as bacterial growth inhibition incubated for 18 to 24 hrs by microtiter broth dilution method", "type": "functional", "settings": "time 18-24 hrs", "how_it_was_run": "(§2)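 Log-phase cells (grown overnight at 37 °C, subcultured in MHB) diluted to 10^5 CFU/mL in MHB and mixed 1:1 with serial peptide dilutions prepared in 0.01% acetic acid/0.2% BSA. Incubated 37 °C for 18-24 h. MIC is the lowest concentration giving no growth by OD492. Reported as the average of 3-5 independent experiments.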"}, "Listeria monocytogenes [3]": {"tested_on": "Listeria monocytogenes", "assay": "Antibacterial activity against Listeria monocytogenes CICC 21633 assessed as bacterial growth inhibition incubated for 18 to 24 hrs by microtiter broth dilution method", "type": "functional", "settings": "time 18-24 hrs", "how_it_was_run": "as §2"}, "Vibrio parahaemolyticus": {"tested_on": "Vibrio parahaemolyticus", "assay": "Antibacterial activity against Vibrio parahaemolyticus CICC 21617 assessed as bacterial growth inhibition incubated for 18 to 24 hrs by broth dilution method", "type": "functional", "settings": "time 18-24 hrs", "how_it_was_run": "as §2"}, "Salmonella paratyphi [4]": {"tested_on": "Salmonella paratyphi", "assay": "Antibacterial activity against Salmonella paratyphi C CICC 21512 assessed as bacterial growth inhibition incubated for 18 to 24 hrs by microtiter broth dilution method", "type": "functional", "settings": "Salmonella enterica, time 18-24 hrs", "how_it_was_run": "as §1"}, "Salmonella enteritidis": {"tested_on": "Salmonella enteritidis", "assay": "Antibacterial activity against Salmonella enteritidis CICC 21527 assessed as bacterial growth inhibition incubated for 18 to 24 hrs by microtiter broth dilution method", "type": "functional, Salmonella enterica subsp. enterica serovar Enteritidis", "settings": "Salmonella enterica, time 18-24 hrs", "how_it_was_run": "as §2"}, "Pseudomonas fluorescens": {"tested_on": "Pseudomonas fluorescens", "assay": "Antibacterial activity against Pseudomonas fluorescens CICC 21620 assessed as bacterial growth inhibition incubated for 18 to 24 hrs by microtiter broth dilution method", "type": "functional", "settings": "time 18-24 hrs", "how_it_was_run": "as §2"}, "[5]": {"tested_on": "Salmonella enterica subsp. enterica serovar Paratyphi B", "assay": "Antibacterial activity against Salmonella paratyphi B CICC 21495 assessed as bacterial growth inhibition incubated for 18 to 24 hrs by microtiter broth dilution method", "type": "functional", "settings": "time 18-24 hrs", "how_it_was_run": "as §1"}, "Micrococcus luteus": {"tested_on": "Micrococcus luteus", "assay": "Antibacterial activity against Micrococcus luteus CMCC 28001 assessed as bacterial growth inhibition incubated for 18 to 24 hrs by microtiter broth dilution method", "type": "functional", "settings": "time 18-24 hrs", "how_it_was_run": "as §2"}, "Shigella flexneri": {"tested_on": "Shigella flexneri", "assay": "Antibacterial activity against Shigella flexneri CMCC 51571 assessed as bacterial growth inhibition incubated for 18 to 24 hrs by microtiter broth dilution method", "type": "functional", "settings": "time 18-24 hrs", "how_it_was_run": "as §2"}, "Erythrocyte": {"tested_on": "Erythrocyte", "assay": "Hemolytic activity against human red blood cells assessed as concentration required to cause 10% hemoglobin release measured after 1 hr by microplate reader analysis", "type": "ADME, cell-based", "how_it_was_run": "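Fresh heparinized human RBCs washed three times in 10 mM PBS pH 7.4 and resuspended to about 1% (v/v) (5.4 × 10^8 cells/mL). Mixed 1:1 with peptide in PBS for 1 h at 37 °C, then centrifuged. Supernatant hemoglobin read at A540. PBS set as 0% and 0.1% Triton X-100 as 100% hemolysis. MHC is the concentration causing 10% hemolysis.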"}, "Bacillus cereus": {"tested_on": "Bacillus cereus", "assay": "Antibacterial activity against Bacillus cereus CMCC 63301 assessed as bacterial growth inhibition incubated for 18 to 24 hrs by microtiter broth dilution method", "type": "functional", "settings": "time 18-24 hrs", "how_it_was_run": "as §2"}, "Salmonella typhimurium": {"tested_on": "Salmonella typhimurium", "assay": "Antibacterial activity against Salmonella typhimurium CMCC 51005 assessed as bacterial growth inhibition incubated for 18 to 24 hrs by microtiter broth dilution method", "type": "functional, Salmonella enterica subsp. enterica serovar Typhimurium", "settings": "Salmonella enterica, time 18-24 hrs", "how_it_was_run": "as §2"}, "Staphylococcus aureus [6]": {"tested_on": "Staphylococcus aureus", "assay": "Antibacterial activity against Staphylococcus aureus GIM 1.160 assessed as bacterial growth inhibition incubated for 18 to 24 hrs by microtiter broth dilution method", "type": "functional", "settings": "time 18-24 hrs", "how_it_was_run": "as §2"}, "Escherichia coli [7]": {"tested_on": "Escherichia coli", "assay": "Antibacterial activity against Escherichia coli ATCC 35150 assessed as bacterial growth inhibition incubated for 18 to 24 hrs by microtiter broth dilution method", "type": "functional", "settings": "time 18-24 hrs", "how_it_was_run": "as §2"}, "Escherichia coli [8]": {"tested_on": "Escherichia coli", "assay": "Antibacterial activity against Escherichia coli O157:H7 CICC 21530 assessed as bacterial growth inhibition incubated for 18 to 24 hrs by microtiter broth dilution method", "type": "functional", "settings": "time 18-24 hrs", "how_it_was_run": "as §1"}, "Bacillus pumilus": {"tested_on": "Bacillus pumilus", "assay": "Antibacterial activity against Bacillus pumilus CMCC 63202 assessed as bacterial growth inhibition incubated for 18 to 24 hrs by microtiter broth dilution method", "type": "functional", "settings": "time 18-24 hrs", "how_it_was_run": "as §2"}, "Escherichia coli [9]": {"tested_on": "Escherichia coli", "assay": "Antibacterial activity against Escherichia coli ATCC 25922 assessed as bacterial growth inhibition incubated for 18 to 24 hrs by microtiter broth dilution method", "type": "functional", "settings": "time 18-24 hrs", "how_it_was_run": "as §2"}, "Salmonella paratyphi [10]": {"tested_on": "Salmonella paratyphi", "assay": "Antibacterial activity against Salmonella paratyphi A CICC 20501 assessed as bacterial growth inhibition incubated for 18 to 24 hrs by microtiter broth dilution method", "type": "functional, Salmonella enterica subsp. enterica serovar Paratyphi A", "settings": "Salmonella enterica, time 18-24 hrs", "how_it_was_run": "as §1"}, "Staphylococcus aureus [11]": {"tested_on": "Staphylococcus aureus", "assay": "Antibacterial activity against Staphylococcus aureus ATCC 29213 assessed as bacterial growth inhibition incubated for 18 to 24 hrs by microtiter broth dilution method", "type": "functional", "settings": "time 18-24 hrs", "how_it_was_run": "as §2"}, "Candida albicans": {"tested_on": "Candida albicans", "assay": "Antifungal activity against Candida albicans ATCC 10231 assessed as fungal growth inhibition incubated for 18 to 24 hrs by microtiter broth dilution method", "type": "functional", "settings": "time 18-24 hrs", "how_it_was_run": "as §2"}, "Staphylococcus aureus [12]": {"tested_on": "Staphylococcus aureus", "assay": "Antibacterial activity against methicillin resistant Staphylococcus aureus ATCC 43300 assessed as bacterial growth inhibition incubated for 18 to 24 hrs by microtiter broth dilution method", "type": "functional", "settings": "time 18-24 hrs", "how_it_was_run": "as §1"}}, "note": "Where a SMILES comes first, the peptide text is derived from it. Bridges are numbered along the chain shown (N, C = ends). [ ]: non-standard residue; d: D form. The star is where a group is joined. X1 = CC[C@H](C)CCCCC(=O)*; Dab = NCC[C@H](N)C(=O)O"}
{"smiles": "CC[C@H](C)CCCCC(=O)N[C@@H](CCN)C(=O)N[C@H](C(=O)N[C@@H](CCN)C(=O)N[C@H]1CCNC(=O)[C@H]([C@@H](C)O)NC(=O)[C@H](CCN)NC(=O)[C@H](CCN)NC(=O)[C@H](CC(C)C)NC(=O)[C@@H](Cc2ccccc2)NC(=O)[C@H](CCN)NC1=O)[C@@H](C)O", "note": "(X1-[Dab]T[Dab][Dab][Dab][dF]L[Dab][Dab]T; lactam 4-C)", "values": [{"measurement": "selectivity ratio", "setting": "[1]", "value": 165}, {"measurement": "MIC", "setting": "Salmonella enterica", "value": 1.54, "unit": "µM"}, {"measurement": "MIC", "setting": "Listeria monocytogenes [2]", "value": 24.6, "unit": "µM"}, {"measurement": "MIC", "setting": "Listeria monocytogenes [3]", "value": 12.3, "unit": "µM"}, {"measurement": "MIC", "setting": "Vibrio parahaemolyticus", "value": 0.77, "unit": "µM"}, {"measurement": "MIC", "setting": "Salmonella paratyphi [4]", "value": 3.07, "unit": "µM"}, {"measurement": "MIC", "setting": "Salmonella enteritidis", "value": 1.54, "unit": "µM"}, {"measurement": "MIC", "setting": "Pseudomonas fluorescens", "value": 49.2, "unit": "µM"}, {"measurement": "MIC", "setting": "[5]", "value": 1.54, "unit": "µM"}, {"measurement": "MIC", "setting": "Micrococcus luteus", "value": "> 98.3", "unit": "µM"}, {"measurement": "MIC", "setting": "Shigella flexneri", "value": 0.77, "unit": "µM"}, {"measurement": "MHC10", "setting": "Erythrocyte", "value": "> 98.34", "unit": "µM"}, {"measurement": "MIC", "setting": "Bacillus cereus", "value": 49.2, "unit": "µM"}, {"measurement": "MIC", "setting": "Salmonella typhimurium", "value": 0.77, "unit": "µM"}, {"measurement": "MIC", "setting": "Staphylococcus aureus [6]", "value": 49.2, "unit": "µM"}, {"measurement": "MIC", "setting": "Escherichia coli [7]", "value": 1.54, "unit": "µM"}, {"measurement": "MIC", "setting": "Escherichia coli [8]", "value": 3.07, "unit": "µM"}, {"measurement": "MIC", "setting": "Bacillus pumilus", "value": 49.2, "unit": "µM"}, {"measurement": "MIC", "setting": "Escherichia coli [9]", "value": 0.38, "unit": "µM"}, {"measurement": "MIC", "setting": "Salmonella paratyphi [10]", "value": 0.77, "unit": "µM"}, {"measurement": "MIC", "setting": "Staphylococcus aureus [11]", "value": 49.2, "unit": "µM"}, {"measurement": "MIC", "setting": "Candida albicans", "value": 49.2, "unit": "µM"}, {"measurement": "MIC", "setting": "Staphylococcus aureus [12]", "value": "> 98.3", "unit": "µM"}]}
{"smiles": "C[C@@H]1[C@H](O)[C@@H](C)/C=C/C=C/C=C/C=C/C=C/C=C/C=C/[C@H](O[C@@H]2O[C@H](C)[C@@H](O)[C@H](N)[C@@H]2O)C[C@@H]2O[C@](O)(C[C@@H](O)C[C@@H](O)[C@H](O)CC[C@@H](O)C[C@@H](O)CC(=O)O[C@H]1C)C[C@H](O)[C@H]2C(=O)O", "note": "[AMPHOTERICIN B]", "values": [{"measurement": "MIC", "setting": "Salmonella enterica", "value": "> 139", "unit": "µM"}, {"measurement": "MIC", "setting": "Listeria monocytogenes [2]", "value": "> 139", "unit": "µM"}, {"measurement": "MIC", "setting": "Listeria monocytogenes [3]", "value": "> 139", "unit": "µM"}, {"measurement": "MIC", "setting": "Vibrio parahaemolyticus", "value": "> 139", "unit": "µM"}, {"measurement": "MIC", "setting": "Salmonella paratyphi [4]", "value": "> 139", "unit": "µM"}, {"measurement": "MIC", "setting": "Salmonella enteritidis", "value": "> 139", "unit": "µM"}, {"measurement": "MIC", "setting": "Pseudomonas fluorescens", "value": "> 139", "unit": "µM"}, {"measurement": "MIC", "setting": "[5]", "value": "> 139", "unit": "µM"}, {"measurement": "MIC", "setting": "Micrococcus luteus", "value": "> 139", "unit": "µM"}, {"measurement": "MIC", "setting": "Shigella flexneri", "value": "> 139", "unit": "µM"}, {"measurement": "MHC10", "setting": "Erythrocyte", "value": 0.54, "unit": "µM"}, {"measurement": "MIC", "setting": "Bacillus cereus", "value": "> 139", "unit": "µM"}, {"measurement": "MIC", "setting": "Salmonella typhimurium", "value": "> 139", "unit": "µM"}, {"measurement": "MIC", "setting": "Staphylococcus aureus [6]", "value": "> 139", "unit": "µM"}, {"measurement": "MIC", "setting": "Escherichia coli [7]", "value": "> 139", "unit": "µM"}, {"measurement": "MIC", "setting": "Escherichia coli [8]", "value": "> 139", "unit": "µM"}, {"measurement": "MIC", "setting": "Bacillus pumilus", "value": "> 139", "unit": "µM"}, {"measurement": "MIC", "setting": "Escherichia coli [9]", "value": "> 139", "unit": "µM"}, {"measurement": "MIC", "setting": "Salmonella paratyphi [10]", "value": "> 139", "unit": "µM"}, {"measurement": "MIC", "setting": "Staphylococcus aureus [11]", "value": "> 139", "unit": "µM"}, {"measurement": "MIC", "setting": "Candida albicans", "value": 4.33, "unit": "µM"}, {"measurement": "MIC", "setting": "Staphylococcus aureus [12]", "value": "> 139", "unit": "µM"}]}
